# Measurements reported in ChEMBL document CHEMBL2176909, “Kaurenoic acid from Sphagneticola trilobata Inhibits Inflammatory Pain: effect on cytokine production and activation of the NO-cyclic GMP-protein kinase G-ATP-sensitive potassium channel signaling pathway” (J Nat Prod, 2012).
# Activity calls are given as the source filed them.
# What was measured:
# [1] = system: Mus musculus; test: Antinociceptive activity in Swiss mouse assessed as inhibition of acetic acid-induced writhing at 5 mg/kg, ip administered 30 mins prior to acetic acid challenge; assay type: functional, organism-based; design: dose 5 mg/kg
# [2] = system: Mus musculus; test: Antihyperalgesic activity in carrageenan-induced mechanical hyperalgesia Swiss mouse model assessed as paw withdrawal latency at 5 mg/kg, ip administered 40 mins prior to challenge by electronic pressure-meter test; assay type: functional, organism-based; design: dose 5 mg/kg
# Procedure, shortened: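 Male Swiss mice dosed po (1–10 mg/kg, 2% DMSO in saline) 30 min before intraplantar carrageenin (100 μg/paw). Control indomethacin 5 mg/kg ip given 40 min before. Electronic pressure-meter readings at 1, 3 and 5 h, mean of three. Δ withdrawal threshold (g) is the post-stimulus reading minus zero-time. n = 5.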
# [3] = system: Mus musculus; test: Hepatotoxicity in Swiss mouse assessed as change in plasma AST level at 2.5 mg/kg, po for 7 days measured over 7 days relative to vehicle-treated control; assay type: toxicity, organism-based; design: dose 2.5 mg/kg, route oral; conditions: in vivo, 168 h
# Procedure, shortened: (§1)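 Mice dosed po daily for 7 days: vehicle (2% DMSO/saline or Tris/HCl pH 8.0), 10 mg/kg, or indomethacin 2.5 mg/kg. Heparinized blood is drawn under terminal anesthesia, and plasma AST and ALT are measured with a diagnostic kit. n = 8.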
# [4] = system: Mus musculus; test: Hepatotoxicity in Swiss mouse assessed as change in plasma ALT level at 2.5 mg/kg, po for 7 days measured over 7 days relative to vehicle-treated control; assay type: toxicity, organism-based; design: dose 2.5 mg/kg, route oral; conditions: in vivo, 168 h; procedure, shortened: as §1
# [5] = system: Mus musculus; test: Antinociceptive activity in Swiss mouse assessed as inhibition of PBQ-induced writhing at 5 mg/kg, ip administered 30 mins prior to PBQ challenge; assay type: functional, organism-based; design: dose 5 mg/kg
# [6] = system: Mus musculus; test: Gastrointestinal toxicity in Swiss mouse assessed as increase in stomach MPO activity at 2.5 mg/kg, po for 7 days measured over 7 days relative to vehicle-treated control; assay type: organism-based; design: dose 2.5 mg/kg, route oral; conditions: in vivo, 168 h
# Procedure, shortened: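 Mice dosed po daily for 7 days: vehicle (2% DMSO/saline or Tris/HCl pH 8.0), 10 mg/kg, or indomethacin 2.5 mg/kg. Stomach is homogenized in 50 mM phosphate buffer pH 6.0 with 0.5% HTAB. Supernatant is reacted with o-dianisidine/H2O2 and read at 450 nm. Results expressed as neutrophils ×10^4/mg tissue from a neutrophil standard curve. n = 8.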
structure (smiles),measurement,setting,value
COc1ccc2c(c1)c(CC(=O)O)c(C)n2C(=O)c1ccc(Cl)cc1 [INDOMETHACIN],inhibition,[1],Active
same,Activity,[2],Active
same,Activity,[3],Toxic
same,Activity,[4],Toxic
same,inhibition,[5],Active
same,Activity,[6],Toxic
